Assay results reported in ChEMBL document CHEMBL1138555, “N-acylated and N,N'-diacylated imidazolidine-2-thione derivatives and N,N'-diacylated tetrahydropyrimidine-2(1H)-thione analogues: synthesis and antiproliferative activity” (Eur J Med Chem, 2009).
Activity calls are given as the source filed them. The rule behind the calls is not given here.

Assays:
[1] = system: Human immunodeficiency virus 1; test: Antiviral activity against HIV1 in human MT4 cells assessed as prevention of virus-induced cytopathogenicity; format: functional, organism-based
Method in brief: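 MT-4 cells, 1 × 10⁴ per well, with serial compound dilutions from a 100 mM DMSO stock. Infected with HIV-1 at 100 CCID50. Four-day incubation at 37 °C, then viable cells measured by MTT. Read-out is inhibition of virus-induced cytopathogenicity, assessed at non-cytotoxic concentrations.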

SW-620 = test: Growth inhibition of human SW620 cells after 48 hrs by sulforhodamine B assay; format: functional; conditions: SW-620, 48 h
Method in brief: (§1)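 NCI in vitro panel screen. Compounds tested at five 10-fold dilutions, 10^-4 to 10^-8 M. Cells in 96-well plates were exposed for the last 48 h of a 72 h incubation. Viability/growth was read by sulforhodamine B protein assay. GI50 is the concentration giving 50% growth inhibition. Values beyond the tested range are reported as greater or less than the maximum or minimum concentration.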

HL-60(TB) = test: Growth inhibition of human HL-60(TB) cells after 48 hrs by sulforhodamine B assay; format: functional; conditions: HL-60, 48 h
Method in brief: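 NCI 60-cell-line screen protocol: cells exposed to compound at five 10-fold dilutions from 10^-4 to 10^-8 M for the last 48 h of a 72 h incubation. Sulforhodamine B protein assay estimated viability/growth. GI50 (50% growth inhibition) derived; where not reached or exceeded, reported as greater or less than the highest or lowest concentration tested.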

MDA-MB-435 = test: Growth inhibition of human MDA-MB-435 cells after 48 hrs by sulforhodamine B assay; format: functional; conditions: MDA-MB-435, 48 h
Method in brief: (§2)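 NCI screen panel. Five 10-fold concentrations from 10^-4 to 10^-8 M. Exposure for the last 48 h of a 72 h incubation. Growth estimated by sulforhodamine B protein assay. GI50 is the concentration giving 50% growth inhibition. Where that level was not reached or was exceeded, the value is given as above or below the highest or lowest concentration tested.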

SF-295 = test: Growth inhibition of human SF295 cells after 48 hrs by sulforhodamine B assay; format: functional; conditions: SF-295, 48 h; method in brief: as §2
IGROV-1 = test: Growth inhibition of human IGROV1 cells after 48 hrs by sulforhodamine B assay; format: functional; conditions: IGROV-1, 48 h; method in brief: as §2
786-0 = test: Growth inhibition of human 786-0 cells after 48 hrs by sulforhodamine B assay; format: functional; conditions: 786-0, 48 h; method in brief: as §2
NCI-H522 = test: Growth inhibition of human NCI-H522 cells after 48 hrs by sulforhodamine B assay; format: functional; conditions: NCI-H522, 48 h; method in brief: as §2
HT-29 = test: Growth inhibition of human HT-29 cells after 48 hrs by sulforhodamine B assay; format: functional; conditions: HT-29, 48 h; method in brief: as §2
NCI-H23 = test: Growth inhibition of human NCI-H23 cells after 48 hrs by sulforhodamine B assay; format: functional; conditions: NCI-H23, 48 h; method in brief: as §2
UACC-257 = test: Growth inhibition of human UACC257 cells after 48 hrs by sulforhodamine B assay; format: functional; conditions: UACC-257, 48 h; method in brief: as §1
LOX IMVI = test: Growth inhibition of human LOXIMVI cells after 48 hrs by sulforhodamine B assay; format: functional; method in brief: as §2
HCT-15 = test: Growth inhibition of human HCT15 cells after 48 hrs by sulforhodamine B assay; format: functional; conditions: HCT-15, 48 h; method in brief: as §2
TK-10 = test: Growth inhibition of human TK10 cells after 48 hrs by sulforhodamine B assay; format: functional; conditions: TK-10, 48 h; method in brief: as §1
RXF 393 = test: Growth inhibition of human RXF393 cells after 48 hrs by sulforhodamine B assay; format: functional; conditions: RXF 393, 48 h; method in brief: as §2
NCI-H460 = test: Growth inhibition of human NCI-H460 cells after 48 hrs by sulforhodamine B assay; format: functional; conditions: NCI-H460, 48 h; method in brief: as §2
HOP-62 = test: Growth inhibition of human HOP62 cells after 48 hrs by sulforhodamine B assay; format: functional; conditions: HOP-62, 48 h; method in brief: as §2
OVCAR-4 = test: Growth inhibition of human OVCAR4 cells after 48 hrs by sulforhodamine B assay; format: functional; conditions: OVCAR-4, 48 h; method in brief: as §2
SK-MEL-5 = test: Growth inhibition of human SK-MEL-5 cells after 48 hrs by sulforhodamine B assay; format: functional; conditions: SK-MEL-5, 48 h; method in brief: as §2
M14 = test: Growth inhibition of human M14 cells after 48 hrs by sulforhodamine B assay; format: functional; conditions: M14, 48 h; method in brief: as §2
COLO 205 = test: Growth inhibition of human COLO205 cells after 48 hrs by sulforhodamine B assay; format: functional; conditions: COLO 205, 48 h; method in brief: as §2
SNB-19 = test: Growth inhibition of human SNB19 cells after 48 hrs by sulforhodamine B assay; format: functional; conditions: SNB-19, 48 h; method in brief: as §1
ACHN = test: Growth inhibition of human ACHN cells after 48 hrs by sulforhodamine B assay; format: functional; method in brief: as §2
UACC-62 = test: Growth inhibition of human UACC62 cells after 48 hrs by sulforhodamine B assay; format: functional; conditions: UACC-62, 48 h; method in brief: as §1
CCRF-CEM = test: Growth inhibition of human CCRF-CEM cells after 48 hrs by sulforhodamine B assay; format: functional; method in brief: as §2
MCF7 = test: Growth inhibition of human MCF7 cells after 48 hrs by sulforhodamine B assay; format: functional; conditions: MCF7, 48 h; method in brief: as §2
SK-MEL-28 = test: Growth inhibition of human SK-MEL-28 cells after 48 hrs by sulforhodamine B assay; format: functional; conditions: SK-MEL-28, 48 h; method in brief: as §2
SK-MEL-2 = test: Growth inhibition of human SK-MEL-2 cells after 48 hrs by sulforhodamine B assay; format: functional; conditions: SK-MEL-2, 48 h; method in brief: as §2
EKVX = test: Growth inhibition of human EKVX cells after 48 hrs by sulforhodamine B assay; format: functional; method in brief: as §2
SF-268 = test: Growth inhibition of human SF268 cells after 48 hrs by sulforhodamine B assay; format: functional; conditions: SF-268, 48 h; method in brief: as §2
HOP-92 = test: Growth inhibition of human HOP92 cells after 48 hrs by sulforhodamine B assay; format: functional; conditions: HOP-92, 48 h; method in brief: as §2
MOLT-4 = test: Growth inhibition of human MOLT4 cells after 48 hrs by sulforhodamine B assay; format: functional; conditions: MOLT-4, 48 h; method in brief: as §2
DU-145 = test: Growth inhibition of human DU145 cells after 48 hrs by sulforhodamine B assay; format: functional; conditions: DU-145, 48 h; method in brief: as §2
K562 = test: Growth inhibition of human K562 cells after 48 hrs by sulforhodamine B assay; format: functional; conditions: K562, 48 h; method in brief: as §2
Malme-3M = test: Growth inhibition of human MALME-3M cells after 48 hrs by sulforhodamine B assay; format: functional; method in brief: as §2
A549 = test: Growth inhibition of human A549 cells after 48 hrs by sulforhodamine B assay; format: functional; conditions: A549, 48 h; method in brief: as §2
KM12 = test: Growth inhibition of human KM12 cells after 48 hrs by sulforhodamine B assay; format: functional; conditions: KM12, 48 h; method in brief: as §2
BT-549 = test: Growth inhibition of human BT549 cells after 48 hrs by sulforhodamine B assay; format: functional; conditions: BT-549, 48 h; method in brief: as §2
HCT-116 = test: Growth inhibition of human HCT116 cells after 48 hrs by sulforhodamine B assay; format: functional; conditions: HCT-116, 48 h; method in brief: as §2
UO-31 = test: Growth inhibition of human UO31 cells after 48 hrs by sulforhodamine B assay; format: functional; conditions: UO-31, 48 h; method in brief: as §1
MT4 = test: Antiproliferative activity against human MT4 cells assessed as reduction of growth by MTT assay; format: functional, cell-based
Method in brief: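 MT-4 lymphoblastoid T cells (ATCC) in RPMI 1640 with 10% FCS, penicillin/streptomycin, checked for mycoplasma. 1 × 10⁴ mock-infected cells per well with serial dilutions from a 100 mM DMSO stock. Incubated 4 days at 37 °C, viable cells counted by MTT. IC50 versus untreated controls by linear regression. Mean of three separate experiments.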

NCI-H322M = test: Growth inhibition of human NCI-H322M cells after 48 hrs by sulforhodamine B assay; format: functional; method in brief: as §2
SR = test: Growth inhibition of human SR cells after 48 hrs by sulforhodamine B assay; format: functional; method in brief: as §1
SK-OV-3 = test: Growth inhibition of human SKOV3 cells after 48 hrs by sulforhodamine B assay; format: functional; conditions: SK-OV-3, 48 h; method in brief: as §2
OVCAR-3 = test: Growth inhibition of human OVCAR-3 cells after 48 hrs by sulforhodamine B assay; format: functional; conditions: OVCAR-3, 48 h; method in brief: as §2
[2] = Growth inhibition of human […] cells after 48 hrs by sulforhodamine B assay; format: functional; method in brief: as §2
NCI/ADR-RES = test: Growth inhibition of human NCI/ADR-RES cells after 48 hrs by sulforhodamine B assay; format: functional; method in brief: as §2
U-251 = test: Growth inhibition of human U251 cells after 48 hrs by sulforhodamine B assay; format: functional; conditions: U-251, 48 h; method in brief: as §1
MDA-MB-231 = test: Growth inhibition of human MDA-MB-231 cells after 48 hrs by sulforhodamine B assay; format: functional; conditions: MDA-MB-231, 48 h; method in brief: as §2
PC-3 = test: Growth inhibition of human PC3 cells after 48 hrs by sulforhodamine B assay; format: functional; conditions: PC-3, 48 h; method in brief: as §2
SN12C = test: Growth inhibition of human SN12C cells after 48 hrs by sulforhodamine B assay; format: functional; method in brief: as §1
OVCAR-8 = test: Growth inhibition of human OVCAR8 cells after 48 hrs by sulforhodamine B assay; format: functional; conditions: OVCAR-8, 48 h; method in brief: as §2
CAKI-1 = test: Growth inhibition of human Caki1 cells after 48 hrs by sulforhodamine B assay; format: functional; conditions: CAKI-1, 48 h; method in brief: as §2

Structure (SMILES): N#C/C(=C\N1CCNC1=S)C(=O)Nc1ccc(Cl)cc1
- Activity [1]: inactive

Structure (SMILES): CC(=O)C(=CN1CCNC1=S)C(C)=O
- Activity [1]: inactive

Structure (SMILES): N#C/C(=C\N1CCN(C(=O)c2ccco2)C1=S)C(=O)Nc1ccc(Cl)cc1
- GI50 (SW-620): 17.3 µM
- GI50 (HL-60(TB)): 10.5 µM
- GI50 (MDA-MB-435): 15.2 µM
- GI50 (SF-295): 20.2 µM
- GI50 (IGROV-1): 25.3 µM
- GI50 (786-0): 17.4 µM
- GI50 (NCI-H522): 16.7 µM
- GI50 (HT-29): 21.4 µM
- GI50 (NCI-H23): 12.3 µM
- GI50 (UACC-257): 16.5 µM
- GI50 (LOX IMVI): 16.7 µM
- GI50 (HCT-15): 21.3 µM
- GI50 (TK-10): 19.4 µM
- GI50 (RXF 393): 13.1 µM
- GI50 (NCI-H460): 19.9 µM
- GI50 (HOP-62): 25.7 µM
- GI50 (OVCAR-4): 25.2 µM
- GI50 (SK-MEL-5): 11.2 µM
- GI50 (M14): 14.2 µM
- GI50 (COLO 205): 25.6 µM
- GI50 (SNB-19): 27.6 µM
- GI50 (ACHN): 15.3 µM
- GI50 (UACC-62): 16.9 µM
- GI50 (CCRF-CEM): 22.5 µM
- GI50 (MCF7): 21 µM
- GI50 (SK-MEL-28): 18.7 µM
- GI50 (SK-MEL-2): 16.7 µM
- GI50 (EKVX): 0.01 µM
- GI50 (SF-268): 17.8 µM
- GI50 (HOP-92): 21.5 µM
- GI50 (MOLT-4): 17.7 µM
- GI50 (DU-145): 15.9 µM
- GI50 (K562): 16.1 µM
- GI50 (Malme-3M): 21.4 µM
- GI50 (A549): 25.8 µM
- GI50 (KM12): 16.3 µM
- GI50 (BT-549): 8.6 µM
- GI50 (HCT-116): 15.2 µM
- GI50 (UO-31): 12 µM
- IC50 (MT4): 6.5 µM
- GI50 (NCI-H322M): 28.6 µM
- GI50 (SR): 1.6 µM
- GI50 (SK-OV-3): 41.2 µM
- GI50 (OVCAR-3): 15.5 µM
- GI50 [2]: 10.5 µM
- GI50 (NCI/ADR-RES): 28.1 µM
- GI50 (U-251): 17.3 µM
- GI50 (MDA-MB-231): 18.4 µM
- GI50 (PC-3): 18.9 µM
- GI50 (SN12C): 11.8 µM
- GI50 (OVCAR-8): 20.6 µM
- GI50 (CAKI-1): 13.2 µM

Structure (SMILES): N#C/C(=C\N1CCNC1=S)C(N)=O
- Activity [1]: inactive

Structure (SMILES): N#CC(C#N)=CN1CCNC1=S
- Activity [1]: inactive

Structure (SMILES): COC(=O)/C(=C\N1CCNC1=S)C(C)=O
- Activity [1]: inactive

Structure (SMILES): COC(=O)/C(C#N)=C/N1CCNC1=S
- Activity [1]: inactive
